# How the values were obtained:
# Assay type in all cases: functional
# Aspergillus niger [1] = assay: Antifungal activity against Aspergillus niger MTCC 1344 at 100 ug/ml after 48 hrs by agar cup diffusion method; settings: MTCC 1344, 48 h, read-out: DIZ
# How it was run: (§1)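 Agar cup diffusion on autoclaved potato dextrose agar plates. Each plate was spread with 0.5 ml of a week-old culture, and test solutions at 30 and 100 per ml were added to cups. Plates were held at 28 °C for 48 h, and inhibition zone diameters were read in mm. Acetone served as the solvent control and amphotericin-B as the reference.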
# Escherichia coli = assay: Antibacterial activity against Escherichia coli MTCC 443 by broth dilution method
# How it was run: (§2)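 MIC by broth dilution in nutrient broth. Test bacteria were kept on nutrient agar slants and subcultured in Petri dishes before testing.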
# Pseudomonas aeruginosa = assay: Antibacterial activity against Pseudomonas aeruginosa MTCC 741 by broth dilution method; how it was run: as §2
# Candida albicans [2] = assay: Antifungal activity against Candida albicans MTCC 227 at 100 ug/ml after 48 hrs by agar cup diffusion method; settings: MTCC 227, 48 h, read-out: DIZ; how it was run: as §1
# Bacillus subtilis = assay: Antibacterial activity against Bacillus subtilis MTCC 441 by broth dilution method; how it was run: as §2
# Saccharomyces cerevisiae [3] = assay: Antifungal activity against Saccharomyces cerevisiae MTCC 36 at 100 ug/ml after 48 hrs by agar cup diffusion method; settings: MTCC 36, 48 h, read-out: DIZ; how it was run: as §1
# Rhizopus arrhizus [4] = assay: Antifungal activity against Rhizopus oryzae MTCC 262 at 100 ug/ml after 48 hrs by agar cup diffusion method; settings: MTCC 262, 48 h, read-out: DIZ; how it was run: as §1
# Aspergillus flavus [5] = assay: Antifungal activity against Aspergillus flavus MTCC 277 at 100 ug/ml after 48 hrs by agar cup diffusion method; settings: MTCC 277, 48 h, read-out: DIZ; how it was run: as §1
# Diutina rugosa [6] = assay: Antifungal activity against Candida rugosa NCIM 3462 at 100 ug/ml after 48 hrs by agar cup diffusion method; settings: NCIM 3462, 48 h, read-out: DIZ; how it was run: as §1
# [7] = system: Staphylococcus epidermidis; assay: Antibacterial activity against Staphylococcus epidermidis MTCC 435 by broth dilution method; how it was run: as §2
# Staphylococcus aureus = assay: Antibacterial activity against Staphylococcus aureus MTCC 96 by broth dilution method; how it was run: as §2
# Candida albicans [8] = assay: Antifungal activity against Candida albicans MTCC 227 at 30 ug/ml after 48 hrs by agar cup diffusion method; settings: MTCC 227, 48 h, read-out: DIZ; how it was run: as §1
# Aspergillus niger [9] = assay: Antifungal activity against Aspergillus niger MTCC 1344 at 30 ug/ml after 48 hrs by agar cup diffusion method; settings: MTCC 1344, 48 h, read-out: DIZ; how it was run: as §1
# Aspergillus flavus [10] = assay: Antifungal activity against Aspergillus flavus MTCC 277 at 30 ug/ml after 48 hrs by agar cup diffusion method; settings: MTCC 277, 48 h, read-out: DIZ; how it was run: as §1
# Saccharomyces cerevisiae [11] = assay: Antifungal activity against Saccharomyces cerevisiae MTCC 36 at 30 ug/ml after 48 hrs by agar cup diffusion method; settings: MTCC 36, 48 h, read-out: DIZ; how it was run: as §1
# Diutina rugosa [12] = assay: Antifungal activity against Candida rugosa NCIM 3462 at 30 ug/ml after 48 hrs by agar cup diffusion method; settings: NCIM 3462, 48 h, read-out: DIZ; how it was run: as §1
# Rhizopus arrhizus [13] = assay: Antifungal activity against Rhizopus oryzae MTCC 262 at 30 ug/ml after 48 hrs by agar cup diffusion method; settings: MTCC 262, 48 h, read-out: DIZ; how it was run: as §1
Structure (SMILES),zone of inhibition at 100 µg/mL (Aspergillus niger [1]) [mm],MIC (Escherichia coli) [µg/mL],MIC (Pseudomonas aeruginosa) [µg/mL],zone of inhibition at 100 µg/mL (Candida albicans [2]) [mm],MIC (Bacillus subtilis) [µg/mL],zone of inhibition at 100 µg/mL (Saccharomyces cerevisiae [3]) [mm],zone of inhibition at 100 µg/mL (Rhizopus arrhizus [4]) [mm],zone of inhibition at 100 µg/mL (Aspergillus flavus [5]) [mm],zone of inhibition at 100 µg/mL (Diutina rugosa [6]) [mm],MIC [7] [µg/mL],MIC (Staphylococcus aureus) [µg/mL],zone of inhibition at 30 µg/mL (Candida albicans [8]) [mm],zone of inhibition at 30 µg/mL (Aspergillus niger [9]) [mm],zone of inhibition at 30 µg/mL (Aspergillus flavus [10]) [mm],zone of inhibition at 30 µg/mL (Saccharomyces cerevisiae [11]) [mm],zone of inhibition at 30 µg/mL (Diutina rugosa [12]) [mm],zone of inhibition at 30 µg/mL (Rhizopus arrhizus [13]) [mm]
O=c1c2ccccc2nc(-c2ccccc2)n1Cc1cn(CCC(F)(F)C(F)(F)C(F)(F)C(F)(F)C(F)(F)C(F)(F)C(F)(F)C(F)(F)F)nn1,9,15,75,9,150,9,10,9,10,75,75,–,–,–,–,–,–
FC(F)(F)c1nc(OCc2cn(CCC(F)(F)C(F)(F)C(F)(F)C(F)(F)C(F)(F)C(F)(F)F)nn2)c2ccccc2n1,12,75,37.5,12,18.8,9,9,9,9,9.38,9.38,8,8,–,–,–,–
CC1(C)S[C@@H]2[C@H](NC(=O)Cc3ccccc3)C(=O)N2[C@H]1C(=O)O [PENICILLIN G],–,6.25,12.5,–,1.53,–,–,–,–,3.12,6.25,–,–,–,–,–,–
FC(F)(F)C(F)(F)C(F)(F)C(F)(F)C(F)(F)C(F)(F)CCn1cc(COc2nc(-c3ccccc3)nc3ccccc23)nn1,11,75,75,11,150,9,–,9,–,75,75,8,8,–,–,–,–
CN[C@@H]1[C@H](O[C@H]2[C@H](O[C@H]3[C@H](O)[C@@H](O)[C@H](N=C(N)N)[C@@H](O)[C@@H]3N=C(N)N)O[C@@H](C)[C@]2(O)C=O)O[C@@H](CO)[C@H](O)[C@H]1O [STREPTOMYCIN],–,3.12,3.12,–,6.25,–,–,–,–,1.56,1.56,–,–,–,–,–,–
FC(F)(F)C(F)(F)C(F)(F)C(F)(F)C(F)(F)C(F)(F)C(F)(F)C(F)(F)CCn1nncc1COc1nc(-c2ccccc2)nc2ccccc12,12,75,37.5,12,37.5,9,12,9,12,9.38,9.38,8,8,–,–,–,–
O=c1c2ccccc2nc(-c2c(F)cccc2F)n1Cc1cn(CCC(F)(F)C(F)(F)C(F)(F)C(F)(F)C(F)(F)C(F)(F)F)nn1,10,150,150,10,150,–,–,–,–,150,150,7,7,–,–,–,–
O=c1c2ccccc2nc(-c2c(F)cccc2F)n1Cc1cn(CCC(F)(F)C(F)(F)C(F)(F)C(F)(F)C(F)(F)C(F)(F)C(F)(F)C(F)(F)F)nn1,10,75,75,10,150,9,9,9,9,150,150,7,7,–,–,–,–
O=c1c2ccccc2nc(-c2ccccc2)n1Cc1cn(CCC(F)(F)C(F)(F)C(F)(F)C(F)(F)C(F)(F)C(F)(F)F)nn1,12,75,37.5,12,150,12,10,12,10,150,150,9,9,8,8,–,–
O=c1c2ccccc2nc(C(F)(F)F)n1Cc1cn(CCC(F)(F)C(F)(F)C(F)(F)C(F)(F)C(F)(F)C(F)(F)C(F)(F)C(F)(F)F)nn1,9,75,75,9,75,9,–,9,–,75,75,7,7,–,–,–,–
FC(F)(F)C(F)(F)C(F)(F)C(F)(F)C(F)(F)C(F)(F)C(F)(F)C(F)(F)CCn1cc(COc2nc(-c3ccccc3)nc3ccccc23)nn1,10,150,75,10,150,10,10,10,10,150,150,7,7,7,7,–,–
O=c1c2ccccc2nc(C(F)(F)F)n1Cc1cn(CCC(F)(F)C(F)(F)C(F)(F)C(F)(F)C(F)(F)C(F)(F)F)nn1,9,75,75,9,150,12,13,12,13,150,150,–,–,9,9,8,8
C#CCOc1nc(-c2ccccc2)nc2ccccc12,10,150,150,10,150,–,–,–,–,150,150,7,7,–,–,–,–
FC(F)(F)c1nc(OCc2cn(CCC(F)(F)C(F)(F)C(F)(F)C(F)(F)C(F)(F)C(F)(F)C(F)(F)C(F)(F)F)nn2)c2ccccc2n1,9,150,150,9,150,–,–,–,–,150,150,–,–,–,–,–,–
